Measurements pooled from the literature.
Lines come from different studies, so protocols differ.
Target: Tyrosine-protein kinase TXK (TXK, Homo sapiens, UniProt P42681)
Sequence (P42681 1-527, as in one of the studies): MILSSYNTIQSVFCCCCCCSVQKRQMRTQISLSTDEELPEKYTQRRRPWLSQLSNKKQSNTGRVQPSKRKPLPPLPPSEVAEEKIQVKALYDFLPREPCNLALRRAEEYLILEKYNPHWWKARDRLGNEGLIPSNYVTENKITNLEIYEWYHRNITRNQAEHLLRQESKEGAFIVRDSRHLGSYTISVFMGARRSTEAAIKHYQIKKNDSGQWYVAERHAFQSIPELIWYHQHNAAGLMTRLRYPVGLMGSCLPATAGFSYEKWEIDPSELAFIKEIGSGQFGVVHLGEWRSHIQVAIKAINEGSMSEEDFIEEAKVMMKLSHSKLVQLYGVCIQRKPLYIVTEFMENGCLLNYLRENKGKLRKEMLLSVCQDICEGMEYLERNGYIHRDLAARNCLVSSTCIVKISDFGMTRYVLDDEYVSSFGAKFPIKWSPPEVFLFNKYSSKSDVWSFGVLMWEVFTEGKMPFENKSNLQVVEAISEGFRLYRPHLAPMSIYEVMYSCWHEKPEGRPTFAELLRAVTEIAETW

COc1ccnn2ncc(-c3ccnc(N(C)C)n3)c12 — remaining binding (binding; 1 µM): 100%
O=C(c1ccc(Nc2nccc(-c3cc4ccccc4s3)n2)cc1)N1CCC(N2CCCC2)CC1 — remaining binding (binding; competition with immobilised ligand; 1 µM): 92%
CN(C)c1nccc(-c2cnn3ncccc23)n1 — remaining binding (binding; 1 µM): 100%
CCc1ccccc1C(=O)Nc1n[nH]c2c(C)c(F)c(C3C(C#N)=C(C)N(C)C(C)=C3C#N)cc12 — remaining binding (binding; competition with immobilised ligand; 1 µM): 84%
O=C(c1ccc(Nc2ncc(Cl)c(-c3ccc(Cl)s3)n2)cc1)N1CCC(N2CCCC2)CC1 — remaining binding (binding; competition with immobilised ligand; 1 µM): 80%
C=CC(=O)N1CCC(C(=O)NCC(=O)N2CCN(c3nc(-c4cnc(N)nc4C(F)F)nc(N4CCOCC4)n3)CC2)CC1 — remaining binding (binding; competition with immobilised ligand; 1 µM): 100%
COc1cnc(Nc2cccc(S(N)(=O)=O)c2)nc1N1CCN(c2ccccc2)CC1 — remaining binding (binding; competition with immobilised ligand; 1 µM): 100%
c1cncc(-c2cccc(Nc3nccc(NC4CCCCC4)n3)c2)c1 — remaining binding (binding; competition with immobilised ligand; 10 µM): 20%
CNCc1ccccc1-c1csc([C@H](C)Nc2nc(C)nc3cc(OC)c(OC)cc23)c1 — remaining binding (cell-free assay; competition with immobilised ligand; 1 µM): 100%
O=C(c1ccc(Nc2ncc(Cl)c(-c3cc4ccccc4s3)n2)cc1)N1CCC(N2CCCC2)CC1 — remaining binding (binding; competition with immobilised ligand; 1 µM): 71%
CC1=C(C#N)[C@@H](c2ccc3[nH]nc(C)c3c2)C(C#N)=C(c2ccc(Cl)cc2)N1 — remaining binding (binding; competition with immobilised ligand; 1 µM): 88.1%
N[C@H]1CCN(c2nccc(-c3cnn4ncccc34)n2)C1 — remaining binding (binding; 1 µM): 100%
COc1ncc2cc3ccccc3nc2c1C#N — remaining binding (binding; competition with immobilised ligand; 5 µM): 93%
C[C@H]1CCN(c2nccc(-c3cnn4ncccc34)n2)C1 — remaining binding (binding; 1 µM): 90%
Cn1nc(C(F)(F)F)cc1-c1cnc(N2CCc3cc(S(=O)(=O)Nc4c(F)cc(Cl)cc4F)cc(N4CCCC4=O)c32)nc1 — remaining binding (binding; competition with immobilised ligand; 1 µM): 100%
O=C(Nc1c[nH]nc1C(=O)NC1CCNCC1)c1cc(F)cc(F)c1 — remaining binding (binding; competition with immobilised ligand; 1 µM): 100%
CN(C)c1nccc(-c2cnc3ncccn23)n1 — remaining binding (binding; 1 µM): 98%
CCOCCn1cc(C(=O)Nc2ccc(-n3nc(-c4cccnc4)cc3C(F)(F)F)cn2)ccc1=O — remaining binding (binding; competition with immobilised ligand; 1 µM): 81%
c1cnn2ncc(-c3ccnc(N4CCC45COC5)n3)c2c1 — remaining binding (binding; 1 µM): 100%
CCCOc1ccc([C@@H]2[C@@H](C(=O)O)[C@H](c3ccc4c(c3)OCO4)CN2CC(=O)Nc2c(CC)cccc2CC)cc1 — remaining binding (binding; competition with immobilised ligand; 1 µM): 100%
CN(C)c1ncc(F)c(-c2cnn3ncccc23)n1 — remaining binding (binding; 1 µM): 100%
Cc1c(NC(=O)c2cc(C(N)=O)nc3cc(F)ccc23)c(C(F)(F)F)nn1Cc1ccc(C(C)(C)C)cc1 — remaining binding (cell-free assay; competition with immobilised ligand; 1 µM): 100%
